Reference: ChEMBL document CHEMBL3877263, “Synthesis and in vitro characterization of novel fluorinated derivatives of the translocator protein 18 kDa ligand CfO-DPA-714” (Eur J Med Chem, 2017)

Experiments:
Rattus norvegicus = species: Rattus norvegicus; experiment: Displacement of [3H]flunitrazepam from CBR in rat cerebral cortex membranes at 1 uM relative to control; assay type: cell membranes; conditions: Membrane
[1] = n-Octanol-buffer partition coefficient, log D of the compound at pH 7.4 by HPLC method; assay type: physicochemical
Translocator protein = Translocator protein (Rattus norvegicus, UniProt P16257); experiment: Displacement of [3H]PK11195 from TSPO in rat heart membranes after 15 mins by scintillation counting method; assay type: cell membranes, Membrane
Chain of Translocator protein (P16257 whole entry, looked up): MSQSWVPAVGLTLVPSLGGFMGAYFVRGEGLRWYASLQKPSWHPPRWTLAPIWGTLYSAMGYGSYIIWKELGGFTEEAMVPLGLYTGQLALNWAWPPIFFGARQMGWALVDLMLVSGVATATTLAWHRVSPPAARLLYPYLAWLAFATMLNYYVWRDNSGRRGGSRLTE

[2] = Intrinsic clearance in Sprague-Dawley rat hepatic microsomes assessed per mg protein up to 30 mins in presence of NADPH by UPLC-MS method; assay type: ADME; conditions: liver microsomes, read-out: CLH
How it was run: (§1)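 Hepatic microsomes (male CD1 mouse, male Sprague-Dawley rat, or pooled human) at 0.25 mg/mL protein, substrate 0.5 µM, 1 mM NADPH; samples at 0, 5, 10, 20, 30 min, quenched with 1 volume CH3CN, centrifuged, supernatant by UPLC/HRMS. % remaining vs T0 (analyte/internal standard ratio); k from ln(% stability) vs time; InC = k/protein concentration × 1000.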

[3] = Intrinsic clearance in human hepatic microsomes assessed per mg protein up to 30 mins in presence of NADPH by UPLC-MS method; assay type: ADME; conditions: liver microsomes, read-out: CLH; how it was run: as §1
[4] = Intrinsic clearance in CD1 mouse hepatic microsomes assessed per mg protein up to 30 mins in presence of NADPH by UPLC-MS method; assay type: ADME; conditions: liver microsomes, read-out: CLH; how it was run: as §1

Row | SMILES | inhibition (Rattus norvegicus) [%] | logD [1] | Ki (Translocator protein) [nM] | microsomal CLint [2] [µL/min/mg] | microsomal CLint [3] [µL/min/mg] | microsomal CLint [4] [µL/min/mg]
1 | Cc1cc(C)n2nc(-c3ccc(CCCF)cc3)c(CC(=O)N3CCCC3)c2n1 | 0 | 3.04 | 26 | – | – | –
2 | CCCN(C)C(=O)Cc1c(-c2ccc(CCCF)cc2)nn2c(C)cc(C)nc12 | 0 | 3.65 | 0.25 | > 1000 | 321 | 781
3 | Cc1cc(C)n2nc(-c3ccc(CCCF)cc3)c(CC(=O)N3CCNCC3)c2n1 | 0 | 0.87 | 260 | – | – | –
4 | Cc1cc(C)n2nc(-c3ccc(CCCF)cc3)c(CC(=O)N(C)CCc3ccccc3)c2n1 | 0 | 4.08 | 1.1 | > 1000 | > 1000 | > 1000
5 | CCN(CC)C(=O)Cc1c(-c2ccc(OCCF)cc2)nn2c(C)cc(C)nc12 [DPA-714] | 0 | – | – | > 1000 | 68 | 408
6 | Cc1cc(C)n2nc(-c3ccc(CCCF)cc3)c(CC(=O)N(C)C)c2n1 | 2 | 2.68 | 15 | – | – | –
7 | Cc1cc(C)n2nc(-c3ccc(CCCF)cc3)c(CC(=O)N3CCC3)c2n1 | 0 | 2.73 | 32 | – | – | –
8 | CCCN(CCC)C(=O)Cc1c(-c2ccc(CCCF)cc2)nn2c(C)cc(C)nc12 | 0 | 4.39 | 0.26 | > 1000 | > 1000 | > 1000
9 | Cc1cc(C)n2nc(-c3ccc(CCCF)cc3)c(CC(=O)NC3CC3)c2n1 | 0 | 2.69 | 17 | – | – | –
10 | Cc1cc(C)n2nc(-c3ccc(CCCF)cc3)c(CC(=O)N(C)Cc3cccnc3)c2n1 | 0 | 2.61 | 2.8 | > 1000 | 862 | > 1000

Further lines, results first:

Row | inhibition (Rattus norvegicus) [%] | logD [1] | Ki (Translocator protein) [nM] | microsomal CLint [2] [µL/min/mg] | microsomal CLint [3] [µL/min/mg] | microsomal CLint [4] [µL/min/mg] | SMILES
11 | 0 | 2.56 | 27 | – | – | – | Cc1cc(C)n2nc(-c3ccc(CCCF)cc3)c(CC(=O)N3CCOCC3)c2n1
12 | 0 | 3.98 | 0.3 | > 1000 | > 1000 | > 1000 | Cc1cc(C)n2nc(-c3ccc(CCCF)cc3)c(CC(=O)N(C)Cc3ccccc3)c2n1
13 | 0 | 3.51 | – | > 1000 | 241 | 865 | CCN(CC)C(=O)Cc1c(-c2ccc(CCCF)cc2)nn2c(C)cc(C)nc12
14 | 0 | 3.56 | 2.2 | > 1000 | 424 | 931 | Cc1cc(C)n2nc(-c3ccc(CCCF)cc3)c(CC(=O)N3CCCCC3)c2n1
15 | 0 | 3.16 | 1.2 | 610 | 270 | 947 | Cc1cc(C)n2nc(-c3ccc(CCCF)cc3)c(CC(=O)N(C)Cc3ccccn3)c2n1
